ChEMBL document CHEMBL1139454, “NMR structural characterization of peptide inhibitors bound to the Hepatitis C virus NS3 protease: design of a new P2 substituent” (J Med Chem, 2004)
Non-standard residues stand in square brackets, D forms with d. Residues, ends and D or L forms follow the SMILES beside them. Nva = CCC[C@H](N)C(=O)O

system: not listed separately; experiment: Inhibitory activity against hepatitis C virus (NS3 protease; set-up: species or system Hepacivirus hominis
How it was run: (§1)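 Genotype 1b NS3–NS4A heterodimer at 1.5 nM, incubated 45 min at 23 °C with serially diluted inhibitor and 5 μM internally quenched fluorogenic substrate anthranilyl-DDIVPAbu[C(O)-O]-AMY(3-NO₂)TW-OH. Buffer was 50 mM Tris-HCl pH 8.0, 0.25 M sodium citrate, 0.01% n-dodecyl-β-D-maltoside, 1 mM TCEP. Stopped with 1 M MES pH 5.8; product fluorescence read at ex 320/em 405 nm. IC50 from Hill-model nonlinear fit of % inhibition.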

IC50 | Structure (SMILES)
150 µM | CCC[C@H](NC(=O)[C@@H]1CCCN1C(=O)[C@@H](NC(=O)[C@@H](NC(=O)[C@H](CC(=O)O)NC(=O)[C@H](CC(=O)O)NC(C)=O)[C@@H](C)CC)C(C)C)C(=O)O (Ac-DDIVP[Nva]-OH)

biological target: NS3 (Hepatitis C virus, UniProt A3EZJ3); experiment: Inhibitory activity against hepatitis C virus NS3 protease; set-up: species or system Hepacivirus hominis; how it was run: as §1
Sequence (A3EZJ3 whole entry): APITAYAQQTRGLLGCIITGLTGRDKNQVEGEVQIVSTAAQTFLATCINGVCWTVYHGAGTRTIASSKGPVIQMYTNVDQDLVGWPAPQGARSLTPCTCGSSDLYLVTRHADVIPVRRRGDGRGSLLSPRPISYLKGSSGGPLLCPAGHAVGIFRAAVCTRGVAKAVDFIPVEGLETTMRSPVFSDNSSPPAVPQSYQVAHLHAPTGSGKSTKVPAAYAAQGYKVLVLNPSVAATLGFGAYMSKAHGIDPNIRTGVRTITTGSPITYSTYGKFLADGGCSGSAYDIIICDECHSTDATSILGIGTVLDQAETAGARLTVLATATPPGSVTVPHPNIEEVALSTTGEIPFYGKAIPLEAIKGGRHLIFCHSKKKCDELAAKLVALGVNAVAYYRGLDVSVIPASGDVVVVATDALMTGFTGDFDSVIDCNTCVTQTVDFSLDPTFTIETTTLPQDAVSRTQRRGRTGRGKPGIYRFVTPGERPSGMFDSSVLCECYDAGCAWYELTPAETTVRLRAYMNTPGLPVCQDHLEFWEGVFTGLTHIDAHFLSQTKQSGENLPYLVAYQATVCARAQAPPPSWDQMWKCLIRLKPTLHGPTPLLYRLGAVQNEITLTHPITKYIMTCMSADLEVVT

Structure (SMILES) | IC50
CC(=O)N[C@H](C(=O)N[C@H](C(=O)N1CC(Oc2cc(-c3ccccc3)nc3ccccc23)CC1C(=O)NC1(C(=O)O)CC1)C(C)C)C1CCCCC1 (single isomer, unassigned) | 0.37 µM
C=CC1C[C@]1(NC(=O)[C@@H]1C[C@@H](Oc2cc(-c3ccccc3)nc3ccccc23)CN1C(=O)[C@@H](NC(C)=O)C(C)C)C(=O)O (some centres not stated) | 3 µM
C=C[C@@H]1C[C@]1(NC(=O)C1CC(Oc2cc(-c3ccccc3)nc3ccccc23)CN1C(=O)[C@@H](NC(=O)[C@@H](NC(C)=O)C1CCCCC1)C(C)C)C(=O)O (single isomer, unassigned) | 0.013 µM
C=C[C@@H]1C[C@]1(NC(=O)C1CC(Oc2cccc(-c3ccccc3)c2)CN1C(=O)[C@@H](NC(=O)[C@@H](NC(C)=O)C1CCCCC1)C(C)C)C(=O)O (single isomer, unassigned) | 0.12 µM
CC(=O)N[C@H](C(=O)N[C@H](C(=O)N1CC(OCc2cccc3ccccc23)CC1C(=O)NC1(C(=O)O)CC1)C(C)C)C1CCCCC1 (single isomer, unassigned) | 4 µM
C=C[C@@H]1C[C@]1(NC(=O)C1CC(Oc2ccnc3ccccc23)CN1C(=O)[C@@H](NC(=O)[C@@H](NC(C)=O)C1CCCCC1)C(C)C)C(=O)O (single isomer, unassigned) | 0.11 µM
CC(=O)N[C@H](C(=O)N[C@H](C(=O)N1CC(Oc2ccnc3cc(C(F)(F)F)ccc23)CC1C(=O)NC1(C(=O)O)CC1)C(C)C)C1CCCCC1 (single isomer, unassigned) | 8 µM

Now from value to molecule:

IC50 | Structure (SMILES)
52 µM | CC(=O)N[C@H](C(=O)N[C@H](C(=O)N1CC(Oc2cccc(Br)c2)CC1C(=O)NC1(C(=O)O)CC1)C(C)C)C1CCCCC1 (single isomer, unassigned)
6.2 µM | CC(=O)N[C@H](C(=O)N[C@H](C(=O)N1CC(Oc2cccc(-c3ccccc3)c2)CC1C(=O)NC1(C(=O)O)CC1)C(C)C)C1CCCCC1 (single isomer, unassigned)
2.2 µM | CC(=O)N[C@H](C(=O)N[C@H](C(=O)N1CC(Oc2ccnc3ccccc23)CC1C(=O)NC1(C(=O)O)CC1)C(C)C)C1CCCCC1 (single isomer, unassigned)
4 µM | CC(=O)N[C@H](C(=O)N[C@H](C(=O)N1CC(Oc2cccc(-c3cccc([N+](=O)[O-])c3)c2)CC1C(=O)NC1(C(=O)O)CC1)C(C)C)C1CCCCC1 (single isomer, unassigned)
